Source: ChEMBL document CHEMBL5252636, “Host-guest binding of tetracationic cyclophanes to photodynamic agents inhibits posttreatment phototoxicity and maintains antitumour efficacy” (RSC Med Chem, 2023)
Activity calls are given as the source filed them. No cut-off for these calls is given here.

Columns and labels:
[1] = Hemolytic activity in rat RBC assessed as hemolysis up to 100 microg/ml measured after 1 hr; assay type: toxicity, cell-based, Erythrocyte; conditions: red blood cells, up to 100 µg/mL, read-out: Activity
How it was run: (§1)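 Erythrocytes from Sprague Dawley rat or human O-type were used as a 5% (v/v) suspension in normal saline. They were incubated with compound (final 0–100 µg/mL) at 37 °C for 1 h, then centrifuged at 3000 rpm for 10 min at 4 °C. Hemoglobin in the supernatant was read at 545 nm. Saline served as 0% and deionized water as 100% hemolysis.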

[2] = Hemolytic activity in human RBC assessed as hemolysis up to 100 microg/ml measured after 1 hr; assay type: toxicity, cell-based, Erythrocyte; conditions: red blood cells, up to 100 µg/mL, read-out: Activity; how it was run: as §1
L02 = assay: Cytotoxicity against human L02 cells assessed as reduction in cell viability up to 100 microg/ml incubated for 24 hrs by MTT assay; assay type: toxicity, cell-based; conditions: l02, 24 h, up to 100 µg/mL, in the assay text read “CCK-8 assay” for “MTT assay”
How it was run: (§2)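 CCK-8 viability assay. H9C2 cells were grown in DMEM with 10% FBS, and L02 cells in 1640 medium with 20% FBS, both at 37 °C in 5% CO₂. Cells were seeded at 1×10^4 per well, allowed to adhere for 24 h, then exposed to 0–100 µg/mL for 24 h. CCK-8 was added for 1 h and A450 read. Viability is expressed as % of untreated cells; six independent experiments.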

H9c2 = assay: Cytotoxicity against rat H9c2 cells assessed as reduction in cell viability up to 100 microg/ml incubated for 24 hrs by MTT assay; assay type: toxicity, cell-based; conditions: h9c2, 24 h, up to 100 µg/mL, in the assay text read “CCK-8 assay” for “MTT assay”; how it was run: as §2
[3] = Phototoxicity in laser irradiated BALB/c mouse implanted with mouse B16-F10 cells assessed as pathological changes in kidney at 4 mg/kg, sc administered for 3 days followed by sunlight irradiation for 0.5 hr and […] by H and E staining based analysis; assay type: toxicity, organism-based; conditions: in vivo, iv, in the assay text read “iv administered” for “sc administered”
How it was run: (§3)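 Female nude BALB/c mice, 7–8 weeks old, received 1×10^5 B16F10 cells s.c. on the right front back (n=8). At ~20 mm³, mice got Photofrin 4.0 mg/kg i.v. and were kept dark for 24 h. Tumours were then lit with a 635 nm laser (145 mW/cm², 7 min), followed within 30 min by compound 4.0 mg/kg i.v. On day 3 came a solar simulator (100 mW/cm², 30 min). Tumour volume (L×W²/2) was measured daily, skin imaged every 2 days, and H&E done on day 13.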

[4] = Phototoxicity in laser irradiated BALB/c mouse implanted with mouse B16-F10 cells assessed as hair follicle enlargement at 4 mg/kg, sc administered for 3 days followed by sunlight irradiation for 0.5 hr and […] by H and E staining based analysis; assay type: toxicity, organism-based; conditions: in vivo, iv, in the assay text read “iv administered” for “sc administered”; how it was run: as §3
[5] = Phototoxicity in laser irradiated BALB/c mouse implanted with mouse B16-F10 cells assessed as epidermal thickening at 4 mg/kg, sc administered for 3 days followed by sunlight irradiation for 0.5 hr and […] by H and E staining based analysis; assay type: toxicity, organism-based; conditions: in vivo, iv, in the assay text read “iv administered” for “sc administered”; how it was run: as §3
B16-F10 [6] = assay: Antitumor activity against mouse B16-F10 cells implanted BALB/c mouse assessed as reduction in size at 4 mg/kg
[7] = Phototoxicity in laser irradiated BALB/c mouse implanted with mouse B16-F10 cells at 2 mg/kg, followed by sunlight irradiation for 24 hr; conditions: in vivo, 96 h
[8] = Phototoxicity in laser irradiated BALB/c mouse implanted with mouse B16-F10 cells at 2 mg/kg, followed by sunlight irradiation for 24 hr in presence of dopamine; conditions: in vivo, 96 h
B16-F10 [9] = assay: Antitumor activity against mouse B16-F10 cells implanted BALB/c mouse assessed as increase in tumor cell apoptosis at 4 mg/kg, iv by tunel staining based immunohistochemical analysis
[10] = Phototoxicity in laser irradiated BALB/c mouse implanted with mouse B16-F10 cells assessed as skin injury at 4 mg/kg, followed by sunlight irradiation for 0.5 hr and measured on day 11; conditions: in vivo, 264 h
[11] = Phototoxicity in laser irradiated BALB/c mouse implanted with mouse B16-F10 cells assessed as increase in tumor volume at 4 mg/kg, followed by sunlight irradiation for 0.5 hr and measured on day 13; conditions: in vivo, 312 h
[12] = Phototoxicity in laser irradiated BALB/c mouse implanted with mouse B16-F10 cells assessed as pathological changes in skin at 4 mg/kg, followed by sunlight irradiation for 0.5 hr and measured on day 3 by H and E staining based analysis; conditions: in vivo
[13] = Phototoxicity in laser irradiated BALB/c mouse implanted with mouse B16-F10 cells assessed as pathological changes in lung at 4 mg/kg, followed by sunlight irradiation for 0.5 hr and measured on day 3 by H and E staining based analysis; conditions: in vivo
[14] = Water solubility of compound; assay type: physicochemical

With `[Cl-].[Cl-].[Cl-].[Cl-].c1cc2ccc1C[n+]1ccc(cc1)-c1ccc3cc(ccc3c1)-c1cc[n+](cc1)Cc1ccc(cc1)C[n+]1ccc(cc1)-c1ccc3cc(ccc3c1)-c1cc[n+](cc1)C2` the hemolysis at 1 h [1] was no more than 5%, the hemolysis at 1 h [2] was no more than 5% and the Activity (L02) was “>= 90%”. For the same compound, the Activity (H9c2) was “>= 90%”, the Activity [3] was 66% and the Activity [4] was “Non-Toxic”. For the same compound, the Activity [5] was “Non-Toxic”, the Activity (B16-F10 [6]) was 26 mm3 and the Activity [7] was “Non-Toxic”. For the same compound, the Activity [8] was “Non-Toxic”, the Activity (B16-F10 [9]) was “Active” and the Activity [10] was “Non-Toxic”. For the same compound, the Activity [11] was 1344 mm3, the Activity [12] was 67% and the Activity [13] was 41%.

Work on `C[n+]1ccc(-c2cccc3c(-c4cc[n+](C)cc4)cccc23)cc1.[Cl-].[Cl-]` yielded a solubility [14] of 20.7 mM.

With `C[n+]1ccc(-c2ccc3cc(-c4cc[n+](C)cc4)ccc3c2)cc1.[Cl-].[Cl-]` the solubility [14] was 3.5 mM.

Compound `C[n+]1ccc(-c2ccc(-c3cc[n+](C)cc3)c3ccccc23)cc1.[Cl-].[Cl-]` has a solubility [14] of 13.1 mM.
